In brackets after ≈: the same amount, converted by molar mass. Activity calls are given as the source filed them. The calls are words filed in the database; no cut-off is given here.

Results on eight compounds are retold here after ChEMBL document CHEMBL4145675, “2-Phenylquinoline S. aureus NorA Efflux Pump Inhibitors: Evaluation of the Importance of Methoxy Group Introduction” (J Med Chem, 2018).

For one series, the system named is Staphylococcus aureus. Nature of the series: Synergistic potentiation of ciprofloxacin-induced antimicrobial activity against wild type Staphylococcus aureus ATCC 25923 at 0.78 to 100 ug/ml by microdilution method based Checkerboard assay. It counts as functional, organism-based.
Conditions: not given
As for `CCCOc1ccc(-c2cc(OCCN3CCNCC3)c3cccc(OC)c3n2)cc1`, the “synergistic potentiation of ciprofloxacin activity” value is “Active”.
`CCCOc1ccc(-c2cc(OCCN3CCN(Cc4ccccc4)CC3)c3ccc(OC)cc3n2)cc1`: the “synergistic potentiation of ciprofloxacin activity” value is “Active”.

The subject of another series is Staphylococcus aureus. In words: Synergistic potentiation of ciprofloxacin-induced antimicrobial activity against Staphylococcus aureus SA-1199 at 0.78 to 100 ug/ml by microdilution method based Checkerboard assay. It counts as functional, organism-based.
Conditions: not given
On the technique in general: Broth dilution looks for growth in wells or tubes with falling amounts of substance.
Regarding `CCCOc1ccc(-c2cc(OCCN3CCNCC3)c3cccc(OC)c3n2)cc1`, the inhibition (in general, how much of the control response was suppressed) was “Active”.
On the same count and under the same terms, the entry for `CCCOc1ccc(-c2cc(OCCN3CCN(Cc4ccccc4)CC3)c3ccc(OC)cc3n2)cc1` is “Active”.

The test system of the next series is Staphylococcus aureus. Nature of the series: Antimicrobial activity against Staphylococcus aureus ATCC 25923 by microdilution method. Particulars: in vivo. It counts as organism-based. The gist of the method: (§1)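 Broth microdilution MIC per CLSI guidelines. ATCC 25923 is norA wild-type. SA-1199B overexpresses norA and carries an A116E GrlA substitution.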
The compound `CCCOc1ccc(-c2cc(OCCN3CCNCC3)c3cccc(OC)c3n2)cc1` gave an MIC above 100 µg/mL.
The same measure, in the same setting: the figure for `CCCOc1ccc(-c2cc(OCCN3CCN(Cc4ccccc4)CC3)c3ccc(OC)cc3n2)cc1` is above 100 µg/mL.

The test system of the next series is Staphylococcus aureus. Nature of the series: Antimicrobial activity against Staphylococcus aureus SA-1199B expressing wild type norA by microdilution method. Particulars: in vivo. It counts as organism-based. The gist of the method: as §1
The compound `CCCOc1ccc(-c2cc(OCCN3CCNCC3)c3cccc(OC)c3n2)cc1` showed an MIC above 100 µg/mL.
On the same count and under the same terms, the figure for `CCCOc1ccc(-c2cc(OCCN3CCN(Cc4ccccc4)CC3)c3ccc(OC)cc3n2)cc1` is above 100 µg/mL.

In another series the target is Quinolone resistance protein NorA (Staphylococcus aureus, UniProt P0A0J7, A116E). In words: Inhibition of NorA in Staphylococcus aureus SA-1199B expressing GrlA A116E mutant assessed as reduction in EtBr efflux incubated for 5 mins by fluorescence based assay.
Conditions: not given
In a few lines: (§2)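 Cells were grown overnight in cation-supplemented Mueller-Hinton broth at 35 °C and subcultured to OD600 0.7–0.8. They were loaded at OD600 0.8 with 25 µM EtBr plus 100 µM CCCP (final) for 20 min at room temperature. Cells were then resuspended in fresh broth with or without compound, 50 µM for the single-point screen or a concentration series for IC50. Fluorescence (ex 485/em 645 nm) was read for 5 min. Inhibition was calculated from the fluorescence decrease versus untreated cells. Biological triplicate, each run twice.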
Take `CCCOc1ccc(-c2cc(OCCN(CC)CC)c3cccc(OC)c3n2)cc1`: the IC50 (in general, the concentration that gives 50% inhibition) is 13.7 µM.
Still for that read-out and setting: the figure for `CCCOc1ccc(-c2cc(OCCN3CCNCC3)c3cc(OC)ccc3n2)cc1` is 15.6 µM; for `CCCOc1ccc(-c2cc(OCCN3CCCCC3)c3c(OC)cccc3n2)cc1` it is 19.1 µM; for `CCCOc1ccc(-c2cc(OCCN3CCNCC3)c3cccc(OC)c3n2)cc1` it is 9.9 µM.
On the same count and under the same terms, next, `CCCOc1ccc(-c2cc(OCCN3CCCCC3)c3cccc(OC)c3n2)cc1`: 11.9 µM; `CCCOc1ccc(-c2cc(OCCN3CCN(Cc4ccccc4)CC3)c3ccc(OC)cc3n2)cc1`: 7.3 µM.
In the case of `CCCOc1ccc(-c2cc(O)c3c(OC)cccc3n2)cc1`, the IC50 is 4.1 µM.

In a further series the target is T1, Quinolone resistance protein NorA (Staphylococcus aureus) (UniProt P0A0J7).
T1 sequence (whole entry): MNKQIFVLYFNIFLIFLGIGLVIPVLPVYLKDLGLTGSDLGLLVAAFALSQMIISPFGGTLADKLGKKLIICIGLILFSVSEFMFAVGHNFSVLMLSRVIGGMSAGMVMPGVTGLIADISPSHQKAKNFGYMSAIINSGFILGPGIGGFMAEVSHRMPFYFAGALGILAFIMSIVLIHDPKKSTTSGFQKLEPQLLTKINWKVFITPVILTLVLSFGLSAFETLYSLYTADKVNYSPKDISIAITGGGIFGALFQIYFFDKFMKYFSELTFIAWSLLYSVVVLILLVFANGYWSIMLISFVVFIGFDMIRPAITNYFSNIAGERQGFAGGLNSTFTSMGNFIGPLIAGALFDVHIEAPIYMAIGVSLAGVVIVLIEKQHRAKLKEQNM
In words: Inhibition of NorA in Staphylococcus aureus SA-1199B expressing GrlA A116E mutant assessed as reduction in EtBr efflux at 50 uM incubated for 5 mins by fluorescence based assay.
Conditions: not given
The gist of the method: as §2
For the compound `CCCOc1ccc(-c2cc(OCCN3CCCCCC3)c3cccc(OC)c3n2)cc1`, the inhibition worked out at 72.8%.
On the same count and under the same terms, the figure for `CCCOc1ccc(-c2cc(OCCN(CC)CC)c3cccc(OC)c3n2)cc1` is 83.1%.
Consider `CCCOc1ccc(-c2cc(OCCN3CCNCC3)c3cc(OC)ccc3n2)cc1`, for which the inhibition is 84.4%.
On the same count and under the same terms, the figure for `CCCOc1ccc(-c2cc(OCCN3CCCCC3)c3c(OC)cccc3n2)cc1` is 83.4%; for `CCCOc1ccc(-c2cc(OCCN3CCNCC3)c3cccc(OC)c3n2)cc1` it is 100%; for `CCCOc1ccc(-c2cc(OCCN3CCCCC3)c3cccc(OC)c3n2)cc1` it is 88.7%.
Same read-out and setting: the figure for `CCCOc1ccc(-c2cc(OCCN3CCN(Cc4ccccc4)CC3)c3ccc(OC)cc3n2)cc1` is 92.1%; for `CCCOc1ccc(-c2cc(O)c3c(OC)cccc3n2)cc1` it is 91.4%.

In another series the target is T1, Quinolone resistance protein NorA (Staphylococcus aureus). In words: Inhibition of NorA in Staphylococcus aureus SA-1199B expressing GrlA A116E mutant assessed as synergistic potentiation of ciprofloxacin-induced antimicrobial activity at 0.78 to 100 ug/ml by microdilution method based Checkerboard assay.
Conditions: not given
Take `CCCOc1ccc(-c2cc(OCCN3CCNCC3)c3cccc(OC)c3n2)cc1`: the inhibition result is “Active”.
With `CCCOc1ccc(-c2cc(OCCN3CCN(Cc4ccccc4)CC3)c3ccc(OC)cc3n2)cc1`, the inhibition result is “Active”.

The target is the same in another series. In words: Inhibition of NorA in Staphylococcus aureus SA-1199B expressing GrlA A116E mutant assessed as minimal potentiating drug concentration causing 8 fold reduction in ciprofloxacin MIC by microdilution method based Checkerboard assay.
Conditions: not given
Regarding `CCCOc1ccc(-c2cc(OCCN3CCNCC3)c3cccc(OC)c3n2)cc1`, the Activity was found to be 25 µg/mL.
Same read-out and setting: the figure for `CCCOc1ccc(-c2cc(OCCN3CCN(Cc4ccccc4)CC3)c3ccc(OC)cc3n2)cc1` is above 100 µg/mL.

The next series has as its system Staphylococcus aureus. In words: Antimicrobial activity against Staphylococcus aureus SA-1199B expressing wild type norA and co-expressing GrlA A116E mutant by microdilution method. Particulars: in vivo. It counts as organism-based. In a few lines:
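CLSI broth microdilution MIC of the compound alone. Strains: SA-K1902 (norA deleted), SA-K2378 (SA-K1902 carrying norA plus its promoter on multicopy plasmid pCU1), SA-1199B (norA overexpressing, GrlA A116E).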
`CCCOc1ccc(-c2cc(OCCN(CC)CC)c3cccc(OC)c3n2)cc1` came in with an MIC of 245 µM (≈ 100 µg/mL).
`CCCOc1ccc(-c2cc(OCCN3CCNCC3)c3cc(OC)ccc3n2)cc1` returned an MIC of 29.6 µM (≈ 12.5 µg/mL).
On the same count and under the same terms, the figure for `CCCOc1ccc(-c2cc(OCCN3CCCCC3)c3c(OC)cccc3n2)cc1` is 59.4 µM (≈ 25 µg/mL); for `CCCOc1ccc(-c2cc(OCCN3CCNCC3)c3cccc(OC)c3n2)cc1` it is above 237 µM; for `CCCOc1ccc(-c2cc(OCCN3CCCCC3)c3cccc(OC)c3n2)cc1` it is 238 µM (≈ 100 µg/mL).
The same measure, in the same setting: next, `CCCOc1ccc(-c2cc(OCCN3CCN(Cc4ccccc4)CC3)c3ccc(OC)cc3n2)cc1`: above 195 µM; `CCCOc1ccc(-c2cc(O)c3c(OC)cccc3n2)cc1`: 40.4 µM (≈ 12.5 µg/mL).
